Calls of active or inactive are those of the source. No cut-off for these calls is given here.
Legend:
[1] = biological target: Survival motor neuron protein (Homo sapiens) (UniProt Q16637); assay: Activation of SMN expressed in HEK293 cells assessed as rate of induction by SMN2-promotor driven luciferase reporter gene assay relative to basal level; type: cell-based; parameters: concentration or dose not given beside the values
Procedure, shortened: (§1)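 HEK-293 cells stably carrying the SMN2 reporter construct, kept in DMEM with 10% FCS, glutamax, pyruvate, pen/strep and 200 µg/mL hygromycin, and assayed without hygromycin. 2,000 cells/well were plated and adhered overnight at 37 °C, 5% CO2. Compounds were added as a 7-point titration, 50 µM to 25 nM final, in 0.46% DMSO, for 30–36 h. OneGlo luminescence was normalized to 4.5 mM sodium butyrate (100%) and DMSO (0%).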

[2] = biological target: Survival motor neuron protein (Homo sapiens) (UniProt Q16637); assay: Activation of SMN expressed in HEK293 cells assessed as concentration required to reach 50% of maximum luciferase signal by SMN2-promotor driven luciferase reporter gene assay; type: cell-based; procedure, shortened: as §1

Sequence of Survival motor neuron protein (Homo sapiens) (Q16637 whole entry): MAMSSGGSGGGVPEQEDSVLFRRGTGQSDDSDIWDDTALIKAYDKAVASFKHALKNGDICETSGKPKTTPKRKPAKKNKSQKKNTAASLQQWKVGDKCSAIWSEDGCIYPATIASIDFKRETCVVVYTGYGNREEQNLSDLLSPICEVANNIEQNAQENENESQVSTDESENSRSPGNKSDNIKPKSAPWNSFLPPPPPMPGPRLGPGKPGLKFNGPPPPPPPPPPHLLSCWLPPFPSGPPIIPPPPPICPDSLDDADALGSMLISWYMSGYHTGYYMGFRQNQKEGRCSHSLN

Row | Compound | Activity [1] | Activity [2]
1 | CC(C)(C)c1ccc(-c2csc(N3CCC(C(N)=O)CC3)n2)cc1 | 243% | 3.87 µM
2 | Cc1ccc(-c2ccnc(N3CCC(C(N)=O)CC3)n2)cc1 | 444% | 0.387 µM
3 | NC(=O)C1CCN(c2nc(-c3ccccc3Cl)cs2)CC1 | 57% | 7.72 µM
4 | CC(C)COc1ccc(-c2csc(N3CCC(C(N)=O)CC3)n2)cc1 | 54% | 3.07 µM
5 | NC(=O)C1CCN(c2nc(-c3ccc(OCc4ccccc4)cc3)cs2)CC1 | – | inactive
6 | NC(=O)C1CCN(c2nccc(Cl)n2)CC1 | – | inactive
7 | NC(=O)C1CCN(c2nc(-c3cccc(Br)c3)cs2)CC1 | 57% | 30.8 µM
8 | CCOC(=O)C1CCN(c2nc(-c3ccc(Br)cc3)cs2)CC1 | 550% | 7.72 µM
9 | CN(C)c1cccc(-c2cnc(N3CCC(c4ncc[nH]4)CC3)s2)c1 | 188% | 7.72 µM
10 | O=C(c1ccco1)N1CCN(c2nc(-c3ccc(Br)cc3)cs2)CC1 | – | inactive
11 | CN(C)C(=O)C1CCN(c2nc(-c3ccc(Br)cc3)cs2)CC1 | 43% | 30.8 µM
12 | NC(=O)C1CCN(c2ncc(-c3ccc4c(c3)OCCO4)s2)CC1 | 424% | 0.097 µM
13 | NC(=O)C1CCN(c2nc(-c3ccc([N+](=O)[O-])cc3)cs2)CC1 | 254% | 15.4 µM
14 | COc1ccccc1-c1csc(N2CCC(C(N)=O)CC2)n1 | – | inactive
15 | COc1ccc(-c2cnc(N3CCC(C(N)=O)CC3)s2)cc1OC | 209% | 9.72 µM
16 | NC(=O)C1CCN(c2ncc(Br)cn2)CC1 | – | inactive
17 | CN(C)c1cccc(-c2ccnc(N3CCC(C(N)=O)CC3)n2)c1 | 446% | 0.772 µM
18 | NC(=O)C1CCN(c2nc(-c3ccc(OC(F)(F)F)cc3)cs2)CC1 | 297% | 3.07 µM
19 | NC(=O)C1CCN(c2nc(-c3cccc4ccccc34)cs2)CC1 | – | inactive
20 | COc1cc(OC)cc(-c2csc(N3CCC(C(N)=O)CC3)n2)c1 | 45% | 7.72 µM
21 | NC(=O)N1CCN(c2nc(-c3ccc(Br)cc3)cs2)CC1 | 89% | 12.2 µM
22 | NC(=O)C1CCN(c2nc(-c3cccc([N+](=O)[O-])c3)cs2)CC1 | 20% | 3.87 µM
23 | NC(=O)C1CCN(c2nccc(-c3ccc4c(c3)OCCCO4)n2)CC1 | 234% | 1.54 µM

Row | Compound | Activity [1] | Activity [2]
24 | CN(C)c1ccccc1-c1csc(N2CCC(C(N)=O)CC2)n1 | – | inactive
25 | NC(=O)C1CCN(c2nc(-c3ccc(Cl)cc3)cs2)CC1 | 381% | 2.44 µM
26 | NC(=O)C1CCN(c2nc(-c3cccc(Cl)c3)cs2)CC1 | 53% | 12.2 µM
27 | NC(=O)C1CCN(c2nc(-c3cccnc3)cs2)CC1 | – | inactive
28 | CC(=O)C1CCN(c2ncc(-c3cccc(N(C)C)c3)s2)CC1 | 224% | 3.07 µM
29 | CC(C)Oc1cccc(-c2csc(N3CCC(C(N)=O)CC3)n2)c1 | 605% | 0.77 µM
30 | N#CC1CCN(c2nc(-c3ccc(Br)cc3)cs2)CC1 | 78% | 30.7 µM
31 | NC(=O)C1CCN(c2nc(-c3ccc(C(F)(F)F)cc3)cs2)CC1 | 386% | 2.44 µM
32 | CC(=O)Nc1ccc(-c2csc(N3CCC(C(N)=O)CC3)n2)cc1 | – | inactive
33 | NC(=O)C1CCN(c2nc(-c3cc4ccccc4o3)cs2)CC1 | – | 15.4 µM
34 | NC(=O)C1CCN(c2nc(-c3cccc(N)c3)cs2)CC1 | – | inactive
35 | NC(=O)C1CCN(c2ncc(-c3cccc(N4CCOCC4)c3)s2)CC1 | 275% | 2.44 µM
36 | CN(C)c1cccc(-c2ncc(F)c(N3CCC(C(N)=O)CC3)n2)c1 | 141% | 3.07 µM
37 | NC(=O)C1CCN(c2nc(-c3ccccc3Br)cs2)CC1 | – | inactive
38 | Brc1ccc(-c2csc(N3CCCCC3)n2)cc1 | 272% | 19.4 µM
39 | CS(=O)(=O)N1CCN(c2nc(-c3ccc(Br)cc3)cs2)CC1 | – | inactive
40 | NC(=O)C1CCN(c2ncc(-c3cccc(N4CCCC4)c3)s2)CC1 | 685% | 0.387 µM
41 | NC(=O)C1CCN(c2nccc(-c3ccc(Br)cc3)n2)CC1 | 387% | 0.387 µM
42 | Cc1noc(C)c1-c1csc(N2CCC(C(N)=O)CC2)n1 | – | inactive
43 | NC(=O)C1CCN(c2nc(-c3ccccc3)cs2)CC1 | 167% | 7.72 µM
44 | COc1ccc(-c2csc(N3CCC(C(N)=O)CC3)n2)cc1OC | 59% | 12.2 µM
45 | CC(=O)c1cccc(-c2csc(N3CCC(C(N)=O)CC3)n2)c1 | 356% | 3.87 µM
46 | NC(=O)C1CCN(c2nc(-c3ccc(-c4ccccc4)cc3)cs2)CC1 | 58% | 24.4 µM

Row | Compound | Activity [1] | Activity [2]
47 | CC(C)(C)OC(=O)NC1CCN(c2nc(-c3ccc(Br)cc3)cs2)CC1 | – | inactive
48 | Cc1ccc(-c2csc(N3CCC(C(N)=O)CC3)n2)cc1 | 439% | 1.22 µM
49 | O=C(NCCCCc1ccccc1)C1CCN(c2nc(-c3ccc(Br)cc3)cs2)CC1 | – | inactive
50 | NC(=O)C1CCN(c2nc(-c3ccc(F)cc3)cs2)CC1 | 288% | 3.87 µM
51 | CC(=O)C1CCN(c2ncc(-c3ccc4c(c3)OCCCO4)s2)CC1 | – | inactive
52 | CN(C)c1cccc(-c2nc(N3CCC(C(N)=O)CC3)ncc2F)c1 | 373% | 0.387 µM
53 | NC(=O)C1CCN(c2nc(-c3ccccc3[N+](=O)[O-])cs2)CC1 | – | inactive
54 | CN(C)C(=O)c1ccc(-c2csc(N3CCC(C(N)=O)CC3)n2)cc1 | 51% | 12.2 µM
55 | CN(C)c1cccc(-c2cnc(N3CCC(C(N)=O)CC3)s2)c1 | 550% | 0.039 µM
56 | NC(=O)C1CCN(c2nc(-c3ccccc3-c3ccccc3)cs2)CC1 | – | inactive
57 | NC(=O)C1CCN(c2cc(-c3ccc4c(c3)OCCCO4)ncn2)CC1 | 211% | 7.72 µM
58 | Brc1ccc(-c2csc(N3CCOCC3)n2)cc1 | – | inactive
59 | NC(=O)C1CCN(c2nc(-c3cccs3)cs2)CC1 | 51% | 7.72 µM
60 | O=C(C1CCN(c2nc(-c3ccc(Br)cc3)cs2)CC1)N1CCNCC1 | – | inactive
61 | NC(=O)C1CCN(c2ncnc(-c3ccc4c(c3)OCCCO4)n2)CC1 | 186% | 2.44 µM
62 | NC(=O)C1CCN(c2ncc(-c3ccc4c(c3)OC(F)(F)O4)s2)CC1 | 598% | 0.194 µM
63 | CC(=O)c1ccc(-c2csc(N3CCC(C(N)=O)CC3)n2)cc1 | 130% | 12.2 µM
64 | CN(C)c1cccc(-c2cnc(N3CCC(C(N)=O)CC3)nc2)c1 | 236% | 0.613 µM
65 | NC(=O)C1CCN(c2ncc(-c3ccc4c(c3)OCO4)s2)CC1 | 590% | 0.049 µM
66 | CC(=O)NC1CCN(c2nc(-c3ccc(Br)cc3)cs2)CC1 | -57% | 15.4 µM
67 | Brc1ccc(-c2csc(N3CCC(c4nnn[nH]4)CC3)n2)cc1 | 67% | 12.2 µM
68 | NC(=O)C1CCN(c2nc(-c3ccc4occc(=O)c4c3)cs2)CC1 | 589% | 15.4 µM
69 | O=C(NCCCc1ccccc1)C1CCN(c2nc(-c3ccc(Br)cc3)cs2)CC1 | – | inactive

Row | Compound | Activity [1] | Activity [2]
70 | Cc1cnc(N2CCC(C(N)=O)CC2)nc1-c1cccc(N(C)C)c1 | – | inactive
71 | NC(=O)C1CCN(c2ncc(Br)s2)CC1 | – | inactive
72 | c1c[nH]c(C2CCN(c3ncc(-c4ccc5c(c4)OCCCO5)s3)CC2)n1 | 129% | 2.44 µM
73 | CS(=O)(=O)c1ccccc1-c1csc(N2CCC(C(N)=O)CC2)n1 | – | inactive
74 | Brc1ccc(-c2csc(N3CCNCC3)n2)cc1 | -97% | 24.4 µM
75 | N#Cc1cccc(-c2csc(N3CCC(C(N)=O)CC3)n2)c1 | – | inactive
76 | N#Cc1ccccc1-c1csc(N2CCC(C(N)=O)CC2)n1 | – | inactive
77 | O=C(C1CCN(c2nc(-c3ccc(Br)cc3)cs2)CC1)N1CCOCC1 | 77% | 30.8 µM
78 | NC(=O)C1CCN(c2nc(-c3ccc4c(c3)OCO4)cs2)CC1 | 359% | 2.44 µM
79 | O=C(NCCc1ccccc1)C1CCN(c2nc(-c3ccc(Br)cc3)cs2)CC1 | 32% | 6.13 µM
80 | NC(=O)C1CCN(c2nc(-c3ccc4c(c3)OCCO4)cs2)CC1 | 459% | 0.77 µM
81 | NC(=O)C1CCN(c2nc(-c3ccc(N)cc3)cs2)CC1 | – | inactive
82 | NC(=O)C1CCN(c2nnc(-c3ccc(Br)cc3)s2)CC1 | – | inactive
83 | NC(=O)C1CCN(c2nc(-c3cccc(C(F)(F)F)c3)cs2)CC1 | – | 3.87 µM
84 | O=C(NCc1ccccc1)C1CCN(c2nc(-c3ccc(Br)cc3)cs2)CC1 | – | inactive
85 | CN(C)c1cccc(-c2csc(N3CCC(C(N)=O)CC3)n2)c1 | 504% | 0.97 µM
86 | CC(C(=O)O)c1ccc(N2Cc3ccccc3C2=O)cc1 (stereo unspecified) | – | > 1 µM
87 | O=S(=O)(c1ccccc1)N1CCN(c2nc(-c3ccc(Br)cc3)cs2)CC1 | – | inactive
88 | CS(=O)(=O)c1cccc(-c2csc(N3CCC(C(N)=O)CC3)n2)c1 | – | inactive
89 | CS(=O)(=O)c1ccc(-c2csc(N3CCC(C(N)=O)CC3)n2)cc1 | – | inactive
90 | NC(=O)C1CCN(c2nc(-c3ccccc3C(F)(F)F)cs2)CC1 | – | inactive
91 | O=C(c1ccccc1)N1CCN(c2nc(-c3ccc(Br)cc3)cs2)CC1 | – | inactive
92 | NC(=O)C1CCN(c2nc(-c3ccc(N4CCCCC4)nc3)cs2)CC1 | – | 6.13 µM
